Experimental findings from ChEMBL document CHEMBL1156171, “N-aryltriazole ribonucleosides with potent antiproliferative activity against drug-resistant pancreatic cancer” (2010) are described below.

The test system of experiment [1] is MIA PaCa-2. Put plainly: Antiproliferative activity against human MIAPaCa2 cells assessed as cell viability at 50 uM after 48 hrs by MTT assay. Format: functional. The settings on record: MIA PaCa-2, 48 h, read-out: Activity. The method in brief: (§1)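 Cells exposed to 50 µM compound (fresh medium) for 48 h at 37 °C, 5% CO2; untreated control. Viable cells counted by MTT colorimetric assay. Documented for MiaPaCa-2: DMEM + 10% FBS, 15,000 cells/well, overnight attachment before treatment.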

A further experiment deals with Capan-2. In words: Antiproliferative activity against human Capan2 cells assessed as cell viability at 50 uM after 48 hrs by MTT assay. Format: functional. The settings on record: Capan-2, 48 h, read-out: Activity. An outline of the steps:
as §1
(In general: Tetrazolium dyes change colour on reduction, which living cells bring about.)

The subject of a further experiment is PC-3. Put plainly: Antiproliferative activity against human PC3 cells assessed as cell viability at 50 uM after 48 hrs by MTT assay. The following applies: PC-3, 48 h, read-out: Activity. Format: functional. An outline of the steps: as §1
The subject of experiment [2] is MIA PaCa-2. In words: Induction of apoptosis in human MIAPaCa2 cells assessed as increase in sub-G1/G0 cell fraction at 50 uM after 48 hrs using propidium iodide staining by FACS analysis. Format: functional, cell-based. An outline of the steps: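 MiaPaCa-2 cells plated at 10^6 per dish, grown overnight, then given fresh medium with 50 µM compound for 48 h; untreated negative control. Cells trypsinized, PBS-washed, fixed overnight in cold 70% ethanol at 4 °C, RNase-treated, propidium iodide stained, and sub-G1/G0 fraction read by flow cytometry. Triplicate samples.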

Experiment [3] deals with MIA PaCa-2. In words: Induction of apoptosis in human MIAPaCa2 cells assessed as increase in caspase 3/7 activation at 50 uM after 24 hrs by luminescence assay. Format: functional, cell-based. An outline of the steps:
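MiaPaCa-2 cells plated at 15,000 cells/well and treated 24 h later with 50 µM compound for 24 h. Caspase-Glo 3/7 reagent added; DEVD-containing luminogenic substrate cleavage read as luminescence after 1 h at room temperature. Untreated cells as control.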

Experiment [4] relates to MIA PaCa-2. In words: Antiproliferative activity against human MIAPaCa2 cells assessed as cell viability after 48 hrs by MTT assay. In kind it is functional, cell-based. An outline of the steps:
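MiaPaCa-2 cells in DMEM + 10% FBS, plated at 15,000 cells/well and attached overnight. Medium then replaced with fresh medium holding compound over a dose range; 37 °C, 5% CO2, 48 h. Viable cells determined by MTT colorimetric assay relative to untreated control.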

The source made the active and inactive calls. The rule behind the calls is not given here.

As for `COC(=O)c1nc(Nc2ccccc2)nn1[C@@H]1O[C@H](COC(C)=O)[C@@H](OC(C)=O)[C@H]1OC(C)=O`, the viability at 50 µM in the experiment on MIA PaCa-2 [1] amounted to 138%; in the experiment with Capan-2, 96.2%; with PC-3, 91%.

For `COC(=O)c1nc(Nc2cccc(C)c2)nn1[C@@H]1O[C@H](COC(C)=O)[C@@H](OC(C)=O)[C@H]1OC(C)=O`, the viability at 50 µM in the experiment with MIA PaCa-2 [1] was determined as 99.9%; in the experiment on Capan-2, 84.9%; with PC-3, 94.2%.

Take `COC(=O)c1nc(Nc2cccc(Cl)c2)nn1[C@@H]1O[C@H](COC(C)=O)[C@@H](OC(C)=O)[C@H]1OC(C)=O`: the results for the viability at 50 µM in the experiment with MIA PaCa-2 [1], in the experiment on Capan-2 and in the experiment on PC-3 were 72.4%, 65.8% and 69.8%, respectively.

Regarding `NC(=O)c1nc(Nc2ccccc2)nn1[C@@H]1O[C@H](CO)[C@@H](O)[C@H]1O`, the viability at 50 µM stood at 68% in the experiment with MIA PaCa-2 [1], 46.6% in the experiment on Capan-2 and 73.9% with PC-3.

Consider `COC(=O)c1nc(Nc2ccc(F)cc2)nn1[C@@H]1O[C@H](COC(C)=O)[C@@H](OC(C)=O)[C@H]1OC(C)=O`, for which the viability at 50 µM turned out to be 80.2% with MIA PaCa-2 [1], 79.8% in the experiment on Capan-2 and 84.7% with PC-3.

Turning to `NC(=O)c1nc(Nc2ccc(Cl)cc2)nn1[C@@H]1O[C@H](CO)[C@@H](O)[C@H]1O`, the viability at 50 µM came out at 95.9% in the experiment with MIA PaCa-2 [1], 72.8% in the experiment with Capan-2 and 70.2% with PC-3.

On to `COc1ccc(Nc2nc(C(N)=O)n([C@@H]3O[C@H](CO)[C@@H](O)[C@H]3O)n2)cc1`, for which the results for the viability at 50 µM in the experiment with MIA PaCa-2 [1], with Capan-2 and in the experiment with PC-3 were 126%, 126% and 102%, respectively.

For the molecule `COC(=O)c1nc(Nc2ccc(Cl)cc2)nn1[C@@H]1O[C@H](COC(C)=O)[C@@H](OC(C)=O)[C@H]1OC(C)=O`, the values for the viability at 50 µM in the experiment with MIA PaCa-2 [1], with Capan-2 and with PC-3 were 43.8%, 59.6% and 60.2%, respectively. Also, the outcome in the experiment with MIA PaCa-2 [2] and in the experiment with MIA PaCa-2 [3] was Active. For the same molecule, in the experiment with MIA PaCa-2 [4], the Activity result is “Dose-dependent effect”.

Consider `Cc1ccc(Nc2nc(C(N)=O)n([C@@H]3O[C@H](CO)[C@@H](O)[C@H]3O)n2)cc1`, for which the viability at 50 µM in the experiment with MIA PaCa-2 [1] was found to be 85.6%; with Capan-2, 63.9%; with PC-3 it was 108%.

As to `Cc1cccc(Nc2nc(C(N)=O)n([C@@H]3O[C@H](CO)[C@@H](O)[C@H]3O)n2)c1`, the viability at 50 µM in the experiment on MIA PaCa-2 [1] was determined as 100%; with Capan-2 it was 76.3%; with PC-3, 96.2%.

With `CCc1ccc(Nc2nc(C(N)=O)n([C@@H]3O[C@H](CO)[C@@H](O)[C@H]3O)n2)cc1`, the viability at 50 µM with MIA PaCa-2 [1] was 99.8%; in the experiment on Capan-2, 66%; with PC-3, 91.4%.

As to `COC(=O)c1nc(Nc2ccc(SC)cc2)nn1[C@@H]1O[C@H](COC(C)=O)[C@@H](OC(C)=O)[C@H]1OC(C)=O`, the viability at 50 µM in the experiment on MIA PaCa-2 [1] is 85.4%; in the experiment with Capan-2, 88.1%; in the experiment on PC-3 it was 106%.

Regarding `CCCc1ccc(Nc2nc(C(=O)OC)n([C@@H]3O[C@H](COC(C)=O)[C@@H](OC(C)=O)[C@H]3OC(C)=O)n2)cc1`, the figures for the viability at 50 µM with MIA PaCa-2 [1], in the experiment on Capan-2 and in the experiment with PC-3 were 103%, 95.9% and 90.2%, respectively.

For the molecule `NC(=O)c1nc(Nc2ccc(C(F)(F)F)cc2)nn1[C@@H]1O[C@H](CO)[C@@H](O)[C@H]1O`, the viability at 50 µM in the experiment with MIA PaCa-2 [1] was determined as 100%; in the experiment with Capan-2 it was 122%; in the experiment with PC-3, 89.4%.

Take `COC(=O)c1nc(Nc2ccc(C(F)(F)F)cc2)nn1[C@@H]1O[C@H](COC(C)=O)[C@@H](OC(C)=O)[C@H]1OC(C)=O`: the viability at 50 µM with MIA PaCa-2 [1] was determined as 98.6%; with Capan-2 it was 64.4%; in the experiment with PC-3, 88.4%.

As to `CCCc1ccc(Nc2nc(C(N)=O)n([C@@H]3O[C@H](CO)[C@@H](O)[C@H]3O)n2)cc1`, the results for the viability at 50 µM with MIA PaCa-2 [1], in the experiment on Capan-2 and with PC-3 were 103%, 71.5% and 90.3%, respectively.

As for `CCc1ccc(Nc2nc(C(=O)OC)n([C@@H]3O[C@H](COC(C)=O)[C@@H](OC(C)=O)[C@H]3OC(C)=O)n2)cc1`, the viability at 50 µM in the experiment on MIA PaCa-2 [1] was 99%; with Capan-2, 90%; with PC-3, 96.1%.

In the case of `NC(=O)c1nc(Nc2ccc(F)cc2)nn1[C@@H]1O[C@H](CO)[C@@H](O)[C@H]1O`, the viability at 50 µM stood at 68.1% in the experiment on MIA PaCa-2 [1], 62.9% with Capan-2 and 67% in the experiment with PC-3.

For `COC(=O)c1nc(Nc2ccc(OC)cc2)nn1[C@@H]1O[C@H](COC(C)=O)[C@@H](OC(C)=O)[C@H]1OC(C)=O`, the values for the viability at 50 µM in the experiment on MIA PaCa-2 [1], with Capan-2 and with PC-3 were 96.4%, 72% and 85.6%, respectively.

`COC(=O)c1nc(Nc2ccc(C)cc2)nn1[C@@H]1O[C@H](COC(C)=O)[C@@H](OC(C)=O)[C@H]1OC(C)=O`: the viability at 50 µM in the experiment with MIA PaCa-2 [1] was determined as 58.6%; in the experiment with Capan-2, 47.1%; with PC-3, 68.6%. Further, the result in the experiment with MIA PaCa-2 [2] and in the experiment on MIA PaCa-2 [3] was Active. The Activity result in the experiment on MIA PaCa-2 [4] is “Dose-dependent effect”.

Take `CSc1ccc(Nc2nc(C(N)=O)n([C@@H]3O[C@H](CO)[C@@H](O)[C@H]3O)n2)cc1`: the viability at 50 µM was found to be 98.6% with MIA PaCa-2 [1], 71.1% in the experiment with Capan-2 and 92.1% in the experiment with PC-3.

Turning to `NC(=O)c1nc(Nc2cccc(Cl)c2)nn1[C@@H]1O[C@H](CO)[C@@H](O)[C@H]1O`, the viability at 50 µM in the experiment on MIA PaCa-2 [1] was 88.7%; in the experiment with Capan-2 it was 66.2%; in the experiment on PC-3, 77.4%.

With `CC(=O)O[C@H]1C(=O)[C@@]2(C)[C@H]([C@H](OC(=O)c3ccccc3)[C@]3(O)C[C@H](OC(=O)[C@H](O)[C@@H](NC(=O)c4ccccc4)c4ccccc4)C(C)=C1C3(C)C)[C@]1(OC(C)=O)CO[C@@H]1C[C@@H]2O` [PACLITAXEL], the viability at 50 µM with PC-3 amounted to 41.3%.

On to `Nc1ccn([C@@H]2O[C@H](CO)[C@@H](O)C2(F)F)c(=O)n1` [GEMCITABINE], for which the figures for the viability at 50 µM in the experiment on MIA PaCa-2 [1] and in the experiment on Capan-2 were 70.4% and 32.7%, respectively.
